Reference: PubChem BioAssay AID373 (The Scripps Research Institute Molecular Screening Center, 2006)
In all, about 60,000 compounds went through this assay and about 60 (0.1%) were called active.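 How the source made its calls: active means activation above the screen-wide mean plus 3 SD (cut at about 4.5% in these data, passing the limit was not always enough); inactive means the rest, inconclusive results apart.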 The sample as a whole holds a higher share of actives than the screen did.

These compounds were tested against Sphingosine 1-phosphate receptor 3 (Homo sapiens) (UniProt Q99500) (assay: activators of S1P3 receptor signaling – cell-based, primary and confirmation, NFAT-BLA reporter, primary screen (AID 373)). Settings: S1P3 NFAT-BLA reporter cells, agonism, FRET ratio, at 4.5 µM, active compounds read high, relative to 1 µM S1P, basal subtracted.
Sphingosine 1-phosphate receptor 3 (Homo sapiens), sequence (Q99500 whole entry, looked up): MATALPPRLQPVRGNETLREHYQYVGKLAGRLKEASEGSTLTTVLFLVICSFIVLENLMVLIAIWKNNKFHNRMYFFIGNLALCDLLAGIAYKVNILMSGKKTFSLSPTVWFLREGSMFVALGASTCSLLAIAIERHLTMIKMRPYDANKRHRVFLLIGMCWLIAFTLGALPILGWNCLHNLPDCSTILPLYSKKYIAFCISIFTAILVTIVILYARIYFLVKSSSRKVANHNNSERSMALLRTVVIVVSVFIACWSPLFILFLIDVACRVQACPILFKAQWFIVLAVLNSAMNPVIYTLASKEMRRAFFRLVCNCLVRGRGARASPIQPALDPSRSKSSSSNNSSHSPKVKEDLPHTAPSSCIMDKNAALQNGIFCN
Method in brief: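 Benchmarks: high control 1 µM S1P / System: stable CHO line with human S1P3, Gα16, NFAT-BLA reporter / Dosing: single compound concentration, 4.5 µM final / Timing: 4 h compound at 37 °C, 2 h substrate at RT / Measured by: FRET β-lactamase substrate fluorescence, excitation 405 nm, 460/535 nm emission ratio, background-subtracted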

Question: With `CC(C)c1ccc(NC(=O)NC2CCCCC2)cc1` as the compound, how does the activation read?
Answer: 0% (inactive)

Question: `Cc1ccc2nc(NC(=O)C3CCN(S(=O)(=O)c4ccc5c(c4)oc(=O)n5C)CC3)sc2c1` was tested. Which activation did it give?
Answer: -0.9% (inactive)

Question: With `O=C(O)CCCC(=O)Nc1ccccc1-n1ccnc1` as the compound, how does the activation read?
Answer: -0.2% (inactive)

Question: With `CCCOc1cccc(C(=O)Nc2nnn(CCC)n2)c1` as the compound, how does the activation read?
Answer: 0% (inactive)

Question: `COc1ccc(-c2noc(COc3ccc(Cl)c(C)c3)n2)cc1` was tested. Which activation did it give?
Answer: -0.7% (inactive)

Question: With `Cc1cc(C)nc(N(C#N)CC(=O)Nc2ccccc2)n1` as the compound, how does the activation read?
Answer: -0.7% (inactive)

Question: With `Cc1nn(-c2cc(Cl)ccc2N)c(=O)c2ccccc12` as the compound, how does the activation read?
Answer: -1.6% (inactive)

Question: How did the activation turn out when `CCOCC(=O)NCc1ccc2c(c1)cc(C)n2C` was run?
Answer: -0.3% (inactive)

Question: With `CN(CC(=O)NC1CCCCC1)S(=O)(=O)c1cccc2cccnc12` as the compound, how does the activation read?
Answer: -1.1% (inactive)

Question: For `COc1ccc(S(=O)(=O)N2CCC(C(=O)N3CCOCC3)CC2)cc1OC`, which activation is on record?
Answer: -0.8% (inactive)

Question: `Cc1ccn2cc(C(=O)NC3CCN(Cc4ccccc4)CC3)nc2c1` was tested. Which activation did it give?
Answer: -0.2% (inactive)

Question: How did the activation turn out when `CC(=O)N1CCN(C(=O)Nc2cccc(C(F)(F)F)c2)CC1` was run?
Answer: -0.4% (inactive)

Question: For `O=C(Nc1nccs1)C1CCCN1S(=O)(=O)c1cccc2cccnc12` (configuration not stated), which activation is on record?
Answer: -0.3% (inactive)

Question: Which activation does the source give for `Cc1cccc2c1N(CC(=O)OC(C)C)C(=O)C2=O` here?
Answer: -0.6% (inactive)

Question: How did the activation turn out when `COc1ccccc1Nc1ncnc2c1oc1ccccc12` was run?
Answer: -1% (inactive)

Question: `Cc1cnc(NC(=O)CSc2nnc(-c3ccc(Cl)cc3Cl)n2N)s1` was tested. Which activation did it give?
Answer: -0.7% (inactive)

Question: Which activation does the source give for `CC12CN3CC(C)(CN(C1)C3c1ccc(Cl)cc1Cl)C2=O` (configuration not stated) here?
Answer: -0.5% (inactive)

Question: For `CC(=O)Nc1ccc(NS(=O)(=O)c2cc(C)sc2C)cc1`, which activation is on record?
Answer: -0.3% (inactive)

Question: `Cc1ccc(S(=O)(=O)N2CCC(N3CCCCCC3)CC2)cc1` was tested. Which activation did it give?
Answer: -2.7% (inactive)

Question: `CC1COC2C(O1)N(S(C)(=O)=O)CCN2S(C)(=O)=O` (configuration not stated) was tested. Which activation did it give?
Answer: -1.9% (inactive)

Question: How did the activation turn out when `CCOc1ccc(C2C(C(=O)O)c3ccccc3C(=O)N2CCN2CCOCC2)cc1` (configuration not stated) was run?
Answer: -0.7% (inactive)

Question: How did the activation turn out when `CC(C)N(C(=O)Cn1c(SCC(=O)N2CCN(c3ccccc3)CC2)nc2ccccc21)C(C)C` was run?
Answer: 0.4% (inactive)

Question: Which activation does the source give for `CCn1c(SCC(=O)Nc2cccc(F)c2)nnc1-c1cc2cc(Br)ccc2o1` here?
Answer: 0.7% (inactive)

Question: How did the activation turn out when `CC1CCN(C(=O)CSc2ccc3nnc(-c4cccc(F)c4)n3n2)CC1` was run?
Answer: -0.5% (inactive)

Question: For `CCOc1ccc(OCC)c(NC(=O)C(NS(=O)(=O)c2ccc3c(c2)oc(=O)n3C)C(C)C)c1` (configuration not stated), which activation is on record?
Answer: 0.3% (inactive)

Question: How did the activation turn out when `CC1CCN(Cc2nc3c(c(=O)n(C)c(=O)n3C)n2CCc2ccccc2)CC1` was run?
Answer: -0.7% (inactive)

Question: `CCc1c(C)c2c(C)[nH]nc2oc1=O` was tested. Which activation did it give?
Answer: 0.6% (inactive)

Question: Which activation does the source give for `CCCCC(=O)N(c1ccc(OC)cc1)C1C=CS(=O)(=O)C1` (configuration not stated) here?
Answer: -0.5% (inactive)

Question: With `COc1ccc(-c2nc(CS(=O)CC(=O)NCc3cccnc3)c(C)o2)cc1OC` (configuration not stated) as the compound, how does the activation read?
Answer: -0.9% (inactive)

Question: `CCn1c(SCC(=O)NCc2ccco2)nnc1-c1ccc(N)cc1` was tested. Which activation did it give?
Answer: 1.1% (inactive)

Question: With `CCN(CC)S(=O)(=O)c1ccc2nc(COC(=O)c3n[nH]c4ccccc34)[nH]c2c1` as the compound, how does the activation read?
Answer: 0% (inactive)

Question: `C[N+](C)(C)CCOP(=O)([O-])OC[C@H](O)CO` was tested. Which activation did it give?
Answer: -3.9% (inactive)

Question: How did the activation turn out when `c1ccc(Nc2n[nH]nc2-c2ccccc2)cc1` was run?
Answer: -1.7% (inactive)

Question: For `O=C(c1ccc(-n2cnnn2)cc1)N1CCN(C(c2ccccc2)c2ccccc2)CC1`, which activation is on record?
Answer: 0.7% (inactive)

Question: With `O=C(NCc1cn2ccsc2n1)Nc1cccc(Cl)c1` as the compound, how does the activation read?
Answer: 1.1% (inactive)

Question: `Cc1cccc(CSc2nnc(Cn3c(=O)sc4ccccc43)n2C)c1` was tested. Which activation did it give?
Answer: -0.9% (inactive)

Question: How did the activation turn out when `Cc1cc(C)cc(N(CC(=O)NCC2CCCO2)S(=O)(=O)c2c(C)noc2C)c1` (configuration not stated) was run?
Answer: -0.2% (inactive)

Question: With `CCOC(=O)c1ccc(-c2ccc(C(=O)Nc3cccnc3)o2)cc1` as the compound, how does the activation read?
Answer: 0.3% (inactive)

Question: Which activation does the source give for `Cc1ccc(-c2noc(CCC(=O)Nc3ccccc3N3CCN(C)CC3)n2)cc1` here?
Answer: 0.8% (inactive)

Question: For `CCN(CC)CCCN1C(=O)C(=O)/C(=C(/O)c2c(C)nc3ccccn23)C1c1ccc(C)o1` (configuration not stated), which activation is on record?
Answer: 0.3% (inactive)

Question: `CNC(=O)Nc1cc(C(C)(C)C)no1` was tested. Which activation did it give?
Answer: -0.1% (inactive)

Question: Which activation does the source give for `COc1ccc(CCn2c(-c3ccco3)nc3nc4ccccc4nc32)cc1OC` here?
Answer: -1.1% (inactive)

Question: Which activation does the source give for `Cc1ccc(-c2c3c(=O)n(C)c(=O)n(C)c3cn2-c2ccccc2O)cc1` here?
Answer: 0.1% (inactive)

Question: Which activation does the source give for `COc1cccc(-n2c(Cc3cc(=O)[nH]c(=O)[nH]3)nnc2SCC(=O)Nc2ccccc2)c1` here?
Answer: 0.3% (inactive)

Question: How did the activation turn out when `Cc1cccc(NC(=O)COc2ccc(Br)cc2C)n1` was run?
Answer: -1% (inactive)

Question: For `Cc1cc(/C=N/n2cnnc2)c(C)n1-c1ccc2ncccc2c1`, which activation is on record?
Answer: 0.1% (inactive)

Question: How did the activation turn out when `CCOCCCNC(=O)Cc1cc(=O)[nH]c(=O)[nH]1` was run?
Answer: 0.5% (inactive)

Question: For `O=S(=O)(Nc1ccccc1N1CCOCC1)c1ccc(Cl)s1`, which activation is on record?
Answer: 0.7% (inactive)

Question: How did the activation turn out when `O=c1cc(Cn2nnc(-c3ccc(Cl)cc3)n2)nc2sccn12` was run?
Answer: -0.5% (inactive)

Question: For `O=C(CSc1nnc(-c2ccco2)n1-c1ccccc1)NCCc1ccccc1`, which activation is on record?
Answer: 0% (inactive)

Question: With `COc1ccc(C(=O)c2oc3ccc(Br)cc3c2NC(C)=O)cc1` as the compound, how does the activation read?
Answer: -0.9% (inactive)

Question: How did the activation turn out when `Cc1cc(C)c(NC(=O)CS(=O)CC(=O)Nc2cccnc2)c(C)c1` (configuration not stated) was run?
Answer: 0.3% (inactive)

Question: Which activation does the source give for `COc1ccc(-n2nnc3c(=O)n(CC(=O)N4CCC(Cc5ccccc5)CC4)cnc32)cc1` here?
Answer: -0.4% (inactive)

Question: Which activation does the source give for `Cc1ccc(C(=O)N(CN2CCCC2=O)c2ccc(F)cc2)cc1` here?
Answer: -1.3% (inactive)

Question: How did the activation turn out when `CC1CC(C)CN(CC(=O)Nc2ccc(S(N)(=O)=O)cc2)C1` (configuration not stated) was run?
Answer: -0.9% (inactive)

Question: For `CN(C)c1nc2n(c(=O)n1)CCO2`, which activation is on record?
Answer: 0.6% (inactive)

Question: With `c1ccc2c(c1)OCC(c1nn3cnnc3s1)O2` (configuration not stated) as the compound, how does the activation read?
Answer: -0.3% (inactive)

Question: `Cc1ccc(C(c2sc3nc(C)nn3c2O)N2CCN(c3ccc(F)cc3)CC2)cc1` (configuration not stated) was tested. Which activation did it give?
Answer: 0.6% (inactive)

Question: Which activation does the source give for `CC(C)(C)Oc1ncc(Br)c(OC(C)(C)C)n1` here?
Answer: -0.4% (inactive)

Question: For `N#Cc1c(N)n(CCOC(=O)c2ccc(Cl)cc2)c2nc3ccccc3nc12`, which activation is on record?
Answer: 2.5% (inactive)

Question: `COc1ccc(C(C)=O)cc1COC(=O)Cn1cnc2ccccc2c1=O` was tested. Which activation did it give?
Answer: 0.7% (inactive)

Question: `Cc1cc(C(F)(F)F)nn1CC(=O)N1CCCC1` was tested. Which activation did it give?
Answer: -0.4% (inactive)
